hDAT+cocaine – modulates human dopamine transporter uptake under cocaine. Q01959. LLC-PK1 hDAT cells, [14C]-dopamine uptake with cocaine IC80; actives deviate in either direction. B-score at 10 µM. 110,000 compounds, 1.3% hits. AID 449768;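 active = Z score or B-score, a plate-position-corrected score, falls beyond the plate's 99.7% confidence bounds, in either direction; inactive = both scores lie inside the 99.7% bounds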;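 also: scored against the spread of the other compound wells on the same plate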
Target sequence (Q01959 whole entry, looked up): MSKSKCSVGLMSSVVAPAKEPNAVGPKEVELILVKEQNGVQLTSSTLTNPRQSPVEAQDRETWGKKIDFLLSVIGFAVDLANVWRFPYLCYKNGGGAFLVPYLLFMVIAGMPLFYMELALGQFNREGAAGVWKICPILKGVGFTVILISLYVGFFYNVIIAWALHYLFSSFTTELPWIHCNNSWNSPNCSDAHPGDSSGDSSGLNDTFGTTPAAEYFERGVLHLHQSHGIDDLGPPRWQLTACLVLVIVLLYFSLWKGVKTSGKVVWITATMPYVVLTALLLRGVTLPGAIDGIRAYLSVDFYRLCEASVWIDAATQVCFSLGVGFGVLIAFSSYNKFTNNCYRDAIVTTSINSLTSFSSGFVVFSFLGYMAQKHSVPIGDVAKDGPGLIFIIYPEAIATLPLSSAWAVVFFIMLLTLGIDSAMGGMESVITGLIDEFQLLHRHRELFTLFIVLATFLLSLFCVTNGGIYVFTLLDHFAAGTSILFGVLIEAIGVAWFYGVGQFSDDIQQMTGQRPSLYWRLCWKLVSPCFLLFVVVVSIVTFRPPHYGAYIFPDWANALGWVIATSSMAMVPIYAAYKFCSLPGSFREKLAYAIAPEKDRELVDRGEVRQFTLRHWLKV
BAP1 block – blocks human BAP1 ubiquitin-AMC hydrolysis | 72,000 compounds, 0.48% hits | recombinant BAP1, Ub-AMC hydrolysis fluorescence kinetic; active compounds read low | Q92560 | calls only at 20 µM | AID 436;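 active = activity remaining at or below 50% of control, provided the compound also passes the data quality filters; inactive = the rest, including low values that fail the filters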;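 also: 100% = DMSO wells rate and 0% = substrate alone blank rate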
HEK293 NFkB inh – lowers PMA/ionomycin-induced NF-kB signal in HEK293 cells; HEK-293 NF-kB luciferase reporter, luminescence; inhibition, % at 3 µM; 62,000 compounds, 0.21% hits; AID 465;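 active = inhibition above the mean of all tested compounds plus 3 SD, cut at about 40% in these data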;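 also: 0% = stimulated DMSO wells and 100% = 10 µM reference inhibitor 5653914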
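Timing: 1 h pretreatment, 16 h stimulation, 37 °C; system: HEK-293 cells with stable firefly luciferase reporter driven by four HIV NF-kB elements; doses: 3 µM once, 0.30% DMSO; measured by: luciferase luminescence; control set: DMSO and 10 µM reference inhibitor; repeats: single test; reagent: PMA plus ionomycin mix as NF-kB-activating stimulus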
M1 ag – activates the M1 muscarinic receptor | AID 626 | CHO-M1 cells, Fluo-4 calcium fluorescence, agonist mode; active compounds read high | 64,000 compounds, 3% hits | B-score at 10 µM;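 active = fluorescence rise, raw or as B-score row- and column-corrected plate score, outside the 99.7% band of its plate's samples, either direction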
D1 mod – allosteric modulators of human D1 dopamine receptor; P21728; HEK293 D1, CRE-luciferase, dopamine EC30 potentiation; actives deviate in either direction; B-score at 10 µM; 58,000 compounds, 5.9% hits;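 active = luminescence count or its row- and column-corrected plate score outside the 99.7% band of the plate's sample wells, on either side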
M1 antag – blocks the rat M1 muscarinic receptor response to acetylcholine; P08482; CHO-M1 cells, Fluo-4 calcium, ACh EC80 antagonist mode; active compounds read low; B-score at 10 µM; 64,000 compounds, 3.4% hits; AID 628;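 active = calcium fluorescence response, raw or row-and-column corrected B-score, differing from the plate sample mean either way at a set confidence level, mostly lower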
M1 antag confirm – M1 muscarinic receptor (rat) antagonism, confirmed. CHO-M1 cells, Fluo-4 calcium, ACh EC80 antagonism; active compounds read low. calcium response (max-min fluorescence) at 10 µM. 1,700 compounds, 43% hits. AID 677. shares compounds with M1 antag;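 active = calcium response below the same-plate mean of wells given acetylcholine alone at its 80%-effect dose, minus 3 SD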;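 also: raw fluorescence intensity difference in arbitrary instrument units and not normalized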
mGluR4 antag – selectivity test for M1 antagonists: human mGluR4 receptor; shares compounds with M1 antag; CHO-mGluR4 calcium flux, Fluo-4 fluorescence, glutamate EC80; active compounds read low; fluorescence response (max-min) at 10 µM; 1,700 compounds, 0.9% hits; AID 678;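 active = fluorescence response below the plate's average for near-maximal glutamate wells, less 3 SD of those wells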;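 also: raw unnormalized fluorescence span taken in the window right after glutamate addition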
Active calls of the source: *. Only some compounds are listed: those with a hit (about 7.2% of all), similar ones and a draw of the others.

`O=C(NCc1ccco1)c1nnc(Cc2ccc(F)cc2)o1` gave hDAT+cocaine -0.7, BAP1 block inactive, HEK293 NFkB inh 6, M1 ag -0.13 and M1 antag -0.00095.
`Cc1noc(C)c1COC(=O)c1ccc(S(=O)(=O)NCc2ccco2)cc1` gave hDAT+cocaine 1.3, BAP1 block inactive, HEK293 NFkB inh 5, M1 ag -0.15, D1 mod -0.4, M1 antag -2.6*, M1 antag confirm 371* and mGluR4 antag 194.
Screening O=S(=O)(/N=S1/CC=CCN1S(=O)(=O)c1ccccc1)c1ccccc1 (centres undefined) returned hDAT+cocaine -1.3, BAP1 block inactive, HEK293 NFkB inh 16, M1 ag -1.4, D1 mod 0.061, M1 antag -2.1*, M1 antag confirm 666 and mGluR4 antag 243.
For COc1ccc(Nc2nc(N)nc(CN3CCC(Cc4ccccc4)CC3)n2)cc1 the results were hDAT+cocaine 0.22, BAP1 block inactive, HEK293 NFkB inh 16, M1 ag -1.4, D1 mod -3*, M1 antag -10*, M1 antag confirm 319* and mGluR4 antag 265.
`CCc1cc2c(=O)c(-c3cnn(-c4ccccc4)c3)coc2c(CN2CCOCC2)c1O` gave hDAT+cocaine 0.84, BAP1 block inactive, HEK293 NFkB inh 6, M1 ag 0.75, D1 mod 0.063, M1 antag -4.2*, M1 antag confirm 528 and mGluR4 antag 193.
`Cn1c(-c2ccc3c(c2)OCO3)cnc1NCc1cccc(Cl)c1` gave hDAT+cocaine 0.014, BAP1 block inactive, HEK293 NFkB inh -4, M1 ag -1.2, D1 mod -1.8, M1 antag -17*, M1 antag confirm 109* and mGluR4 antag 221.
Screening O=C(NCCN1CCOCC1)c1ccc2c(c1)N(Cc1ccccc1F)C(=O)CS2 returned BAP1 block inactive, HEK293 NFkB inh 16, M1 ag 0.2, D1 mod -0.033, M1 antag -3.8*, M1 antag confirm 172* and mGluR4 antag 172.
CN(Cc1ccccc1)S(=O)(=O)c1ccc(C(=O)Nc2nnc(C3CC3)o2)cc1 was read as hDAT+cocaine -0.58, BAP1 block inactive, HEK293 NFkB inh 6, M1 ag 0.7, D1 mod -0.81 and M1 antag 0.13.
`COc1ccc(C2CC(C(F)(F)F)n3ncc(C(=O)O)c3N2)cc1OC` (centres undefined) gave hDAT+cocaine -0.68, BAP1 block inactive, HEK293 NFkB inh 9, M1 ag -0.15, D1 mod 0.29, M1 antag -3.1*, M1 antag confirm 627 and mGluR4 antag 246.
Cc1ccc(S(=O)(=O)NCCCC(=O)C=[N+]=[N-])cc1 was read as hDAT+cocaine -0.88, BAP1 block inactive, HEK293 NFkB inh 18, M1 ag -0.66, D1 mod -0.066, M1 antag -3.3*, M1 antag confirm 610 and mGluR4 antag 240.
Screening CC(NC(=O)Cn1c(=O)[nH]c2ccsc2c1=O)C12CC3CC(CC(C3)C1)C2 (centres undefined) returned hDAT+cocaine -0.036.
`CCOC(=O)c1sc2nc(N3CCOCC3)c3c(c2c1N)CCCC3` gave hDAT+cocaine 0.34, HEK293 NFkB inh 4, M1 ag -0.057, D1 mod 1.2 and M1 antag 0.76.
Screening c1ccc(CNc2ncnc3nc[nH]c23)cc1 returned hDAT+cocaine -0.18.
`CCn1nc(NC(=O)c2ccncc2)c2cc3cccc(C)c3nc21` gave hDAT+cocaine 0.018, BAP1 block inactive, HEK293 NFkB inh 14, M1 ag 0.33, D1 mod 0.66 and M1 antag 0.43.
CC1=C(C(=O)Nc2cccc(C)c2C)C(c2cccc(Cl)c2)NC(=S)N1 (centres undefined) was read as BAP1 block inactive.
Screening CCOc1ccc(C2NC(=O)NC(C)=C2C(=O)OCCSCC)cc1 (centres undefined) returned BAP1 block inactive.

From PubChem
